# Results as given in the EternaBench riboswitch data.
# System: MS2 coat protein
# Assay: apparent Kd, MS2 coat protein; higher = weaker binding; RNA-MaP array; FMN 200 µM where present
# Summary of the method: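 Binding was read on Illumina sequencing-chip clusters where stalled E. coli RNA polymerase had transcribed each design. A titration of SNAP-549-labelled MS2 coat protein began at 0.7 or 1.5 nM and doubled to 3 µM, once without ligand and once with constant ligand, in 100 mM Tris-HCl pH 7.5, 80 mM KCl, 4 mM MgCl2, BSA, DTT, yeast tRNA and Tween-20. The apparent Kd is the median of filtered per-cluster binding-curve fits, based on green signal normalised to red-channel RNA signal and control-cluster median Fmax.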
# [1] = designed as: OFF switch for flavin mononucleotide, no ligand
# [2] = ligand present: flavin mononucleotide, designed as: OFF switch for flavin mononucleotide
# [3] = designed as: ON switch for flavin mononucleotide, no ligand
# [4] = ligand present: flavin mononucleotide, designed as: ON switch for flavin mononucleotide
Sequence,apparent Kd [1] [nM],apparent Kd [2] [nM],apparent Kd [3] [nM],apparent Kd [4] [nM]
AAUGUCUGAGGAUAUCGUUUUUUGUACAUGAGGAUCACCCAUGUCCAAUUUUGUAUAUUACGAGAAGGCAGUGGAA,14.9,22.4,–,–
AAUGUCUGAGGAUAUCGUUUUUUGUACAUGAGGAUCACCCAUGUUUUAUUUUGUAUAUUACGAGAAGGCAGUGGAA,24.1,18.5,–,–
AAUGUGUGUGGAGGAUAUAUAACAUGACAACAAACACAUACAUGAGGAUCACCCAUGUCCCAUGUAUAGAAGGCCAUAUAUAUA,–,–,662,618
AAUUAAGAUCUAGGAUAUCACGUCGAUUAGACGUGAGAAGGAGAUCAUAACAUGAGGAUCACCCAUGUAUUACAUGAAUUAAUU,–,–,28,25.9
AAUUAAUUGUAGAAGGUACUUAAUUAUGUUAUGUAAGGAUAUACGUAAUUAUUACGACAUGUAUGACAUGAGGAUCACCCAUGU,–,–,7.72,7.82
AAUUACAGAGGAUAUGCGCGGUAAAACAUGAGGAUCACCCAUGUGAUACCUGCAUGACCGGCAGAAGGCUGCGUUU,22.3,108,–,–
AAUUAUAUGUAGAAGGUACUAACAUAUGUGUUGUAAGGAUAUACCAAAUUAUUAGUUAUCAAGUUACAUGAGGAUCACCCAUGU,–,–,12.3,7.36
AAUUAUUUACAGAAGGAGUAAGAUUAUGUAUUACUAGGAUAUGUAAACAUGAGGAUCACCCAUGUGUUUGUAGGUUUUUUAUGU,13.4,7.79,–,–
AAUUAUUUAUGAGGAUAUUGUGGUGAAACACCACAAGAAGGCAUGAUACACAUGAGGAUCACCCAUGUGAGCCUGAUGCAUAUA,17.2,28.4,–,–
AAUUAUUUUUGAGGAUAUGGUGGUGAAACACCACCAGAAGGCGGAAUAAACAUGAGGAUCACCCAUGUGAGCCUGAUGCUUAUG,21.3,40.5,–,–
AAUUCAAACAGAGGAUAUUGUUUAUCUCUAUUGCAAGAAGGCUGAUCUUACUACCCACUUAUGAAACAUGAGGAUCACCCAUGU,–,–,34.6,30.1
AAUUCGUCAGGAUAUGCAUGUAAUUGUUACAUUUCGCCGUUGCAGAAGGGACAUGAGGAUCACCCAUGUAAGUC,32.8,34.9,–,–
AAUUGGAUCCAGAAGGCAUGGACGACCCGUCAAAUUAACAUGAGGAUCACCCAUGUCAAAAGACAUGAGGAUAUGGAUCCUAAA,–,–,869,28.4
AAUUUGUGAAAAUUACAUGAGGAUCACCCAUGUUAGGGAAUGCAGGAUAUGUGGUUUAUUAUUUUACAGAAGGGCAAUAAUUUU,–,–,95.9,53.6
ACAAAUCCUGACAUGAGGAUCACCCAUGUUAGAUUGUUAUGUCAGGAUAUUAUCUGGCAACCAGAUGAGAAGGGACGAUUUGUG,–,–,722,64.7
ACAAGACAUGAGGAUCACCCAUGUAAAGAAAACGCAGGAUAUGCAAAAAAAUUCAUGGGUGCAGAAGGGCGAAAAA,–,–,68.1,322
ACAAGAUCAGGAUAUACAUGAGGAUCACCCAUGUAUAUAAAAAAAAAACUUUCUUCAUGUAGAAGGGAUCUUGU,17.4,46,–,–
ACACAUGAGGAUCACCCAUGUAGCUGGCGUCUGCGCCAGCCACAGGAUAUACGGCUACACAAGCCGUAGAAGGGUGAUAAACAC,–,–,62.9,27.2
ACACGACAUGAGGAUCACCCAUGUUUCCGAUUCACAGGAUAUGGGACAUCCGGAGGGUGACCAGAAGGGUGACUCG,–,–,151,28.3
ACAGAAGCACCCGGAACCGGACAAUGAGAAGGCCACGCACAUGAGGAUCACCCAUGUAAAGCUAUGGAGGAUAUCAUGAUGGAU,–,–,40.3,5.64
ACAGACCAACAGAAGGGUGAGGUGUUGUUCUUCACAGGAUAUGUUGGCAACAUGAGGAUCACCCAUGUUGGUUUUGAAGUACGU,–,–,16.3,4.68
ACAGAGCCUGACAUGAGGAUCACCCAUGUUAGAUUGUUAUGUUAGGAUAUUGUCUAGCAACUAGACAAGAAGGGAUGCUCUGUG,–,–,20.1,14.3
ACAUAAAUUCGAGGAUAUCGGUGAAAUAAUUUACGAGAAGGCGAUAAUAGUUAUAGACUUAUAGACAUGAGGAUCACCCAUGUA,–,–,30.3,27.6
ACAUACAUUCGAGGAUAUCGGUGAACAAAUUAACGAGAAGGCGAUAUAAGUUUUAAUCUUAUGAACAUGAGGAUCACCCAUGUA,–,–,26.4,24.3
ACAUACAUUCGAGGAUAUCGGUGAGAAAUCUUACGAGAAGGCGAUUCAUGAUUUAUUAUCCUGGACAUGAGGAUCACCCAUGUA,–,–,97.5,61.1
ACAUACUCUCGAGGAUAUCGUAUGGAAAAGAAACGAGAAGGCGAAUGUUAAUUUCUAAUACAUGACAUGAGGAUCACCCAUGUA,–,–,30.4,27.3
ACAUAGUGAGGAUAUGCUGCUCGUCACUUGCGUGAUGAGUAGCAGAAGGCACAUGAGGAUCACCCAUGUAAAAA,40.5,55,–,–

Sequence,apparent Kd [1] [nM],apparent Kd [2] [nM],apparent Kd [3] [nM],apparent Kd [4] [nM]
ACAUCUCGAGCCGACGGGAGAGUACAUGAGGAUCACCCAUGUGAGGAUAUCCCUGAGAAGACGGCGGAGAAGGCACUGGGUAGG,6.33,10.4,–,–
ACAUGAGGAUCACCCAUGUAAAAUGAAGAAGGUAUAUACUUGAGGAUCACCCAUGUACAUGGGAAUAAGGAUAUUCUAAUAAUU,–,–,13.5,12.6
ACAUGAGGAUCACCCAUGUAACAUGUGAAUUAAUUCUUUAACAGAAGGCGAAUAUAUAACAUUGUCGAGGAUAUGUACUUAUGU,9.85,7.41,–,–
ACAUGAGGAUCACCCAUGUACAGGGUUUAGUUUCAUUGUUUGAAGGAUAUACUUAGUUAGUUGUUGUAGAAGGUCAUAUUUUAU,203,265,–,–
ACAUGAGGAUCACCCAUGUAUUACAUGGUUAAGUUUAUUAACAGAAGGCGAAAAUACCAAUUGAUCGAGGAUAUGUAAUCAAUU,33.8,43.2,–,–
ACAUGAGGAUCACCCAUGUAUUACAUGGUUAAGUUUAUUAACAGAAGGCGAAAAUACCACUUUUUCGAGGAUAUGUUUUCUAUA,47.4,61.6,–,–
ACAUGAGGAUCACCCAUGUAUUACAUGGUUAAGUUUAUUAACAGAAGGCGAAAUUACCACUUUUUCGAGGAUAUGUUUUCUAUA,45.1,58.4,–,–
ACAUGAGGAUCACCCAUGUAUUUGUAGGAUAUACUGUAUUGUUUAUUACUCUAAUUAAUAUGUUUGUAGAAGGACAUUGCAUGA,8.39,9.86,–,–
ACAUGAGGAUCACCCAUGUGAAACCAAUGGCUGACUUUGAGCUAGGAUAUUUGUGCAUAUCAAACAAAGAAGGAGCAUUACUGG,41.1,37.9,–,–
ACAUGAGGAUCACCCAUGUGAACAUAGGAUAUUGGUGAUCAGGCGUGUUAUACAGGAUAUGUCUGCGAGAAGGGUGCACGUUGC,–,–,676,231
ACAUGAGGAUCACCCAUGUGAGGAUCUCCCAUGUUAUAUUUCAGAAGGCUCGUGUGUUUGAUGAGAGAGGAUAUGGAAUAUACG,73.7,49.7,–,–
ACAUGAGGAUCACCCAUGUGAUGAUCUUCCAUGUCAUAUUUCAGAAGGCACGCAUGUUUAAUGAGUGAGGAUAUGGAAUAUGCG,802,553,–,–
ACAUGAGGAUCACCCAUGUGAUGAUCUUCCAUGUCAUAUUUCAGAAGGCUCGCAUGUUUGAUGAGAGAGGAUAUGGAAUAUGCG,790,368,–,–
ACAUGAGGAUCACCCAUGUUAAGCGAGGAUAUUUCACUGCACAUGAGGUUCGCCCAUGUCCUGCGGAAGAAGGUGCAAAUAAUU,–,–,48.1,23.4
ACAUGAGGAUCACCCAUGUUCACAUAGGAUAUUGAUUAUAUUGGUUUAAGAAUAGUAAUUAACCUCAAGAAGGAUGCCUGAUCU,–,–,14.9,12
ACAUGAGGAUCACCCAUGUUCACAUAGGAUAUUGAUUUUAUUGGUUUUAGAAUAGUAAUUAAACUCAAGAAGGAUGCCAGUUGU,–,–,10.7,8.78
ACAUGAGGAUCACCCAUGUUGAAUUAGGAUAUUUGACUGCACAUGAGGUUCUCCCAUGUUCUACCGGAGAAGGGAUUAAUAAUU,–,–,549,240
ACAUGAGGAUCACCCAUGUUUUUCGGGUACUCUUUUUACAGCAAGGAUAUGCAUUAUUUUUUUACGCAGAAGGUGCUUUACGUC,114,196,–,–
ACAUGAGGAUCUCCCAUGUAAAAUUAGGAUAUAUAACUGCACAUGAGGAUCACCCAUGUUUUACCGUAGAAGGGAUAAAUAAUU,–,–,1010,567
ACAUGAGGAUGAGGAUAUUCAUACAUGAGGAUAGAAGAAGGCAUACAUGAGGAUCACCCAUGUAUACACAUGAGGAUCCCUUAU,81.1,156,–,–
ACAUGAUAUGUAGGAUAUCACAACUUGUGUUAUAAAAUUGUAAUUUAGGAUUGAGAAGGACAUUUACAUGAGGAUCACCCAUGU,17.6,13.3,–,–
ACAUGAUAUGUAGGAUAUCACAUUAAUUGUUUUAUAAUUGUAUUUAGGAUUUGAGAAGGACAUUUACAUGAGGAUCACCCAUGU,15.8,11.3,–,–
ACAUGUUUUGUAGGAUAUCACUAGUUGUGUUAUAUAUUUGUUAUAAUGUAUUGAGAAGGACAUUUACAUGAGGAUCACCCAUGU,–,7.44,–,–
ACAUUCACUCGACUGGUUCUUAACAUGAGGAUCACCCAUGUAGAGGAUAUAGGAAUUCUGGGUUCCUAGAAGGCUACGUGAGUG,15.9,76.7,–,–
ACCAGUGCAUCAGGAUAUCCUCACAUGAGGAUCACCCAUGUAAUGAGCCGAGGAGAAGGGAUGUGAACUCCAGUUAUCGAUCGU,–,–,101,14.1
ACCAUUUACUAAUCCUCUAUACAUGAGGAUCACCCAUGUUAUGAGGAUAUCAUCGUUCGCCGCGUUGAGAAGGCAUAGCAUUCG,16.3,25.9,–,–
ACCAUUUACUAAUCCUCUAUACAUGAGGAUCACCCAUGUUUUGAGGAUAUCAGCGUGAAACACGCUGAGAAGGCAAAACAUUCG,73.5,104,–,–
